Published values collected from several papers.
Each line is one published result; the experiments were not run side by side.
Read-out: cell growth or viability

Structure (SMILES) | cell line | method | time | IC50
C=CCNC1=C2C[C@@H](C)C[C@H](OC)[C@H](O)[C@@H](C)/C=C(\C)[C@H](OC(N)=O)[C@@H](OC)/C=C\C=C(/C)C(=O)NC(=CC1=O)C2=O | A-431 | MTT |  | 0.067 µM
CCN(c1nc(N)c(C(=O)N=C(N)N)nc1Cl)C(C)C | A-431 | MTT | 3 h | 160 µM
COc1cc2c(Oc3ccc(NC(=O)C4(C(=O)Nc5ccc(F)cc5)CC4)cc3F)ccnc2cc1OCCCN1CCOCC1 | human Myoblast |  | 72 h | 0.12 µM
COc1cc([C@@H]2c3cc4c(cc3[C@@H](O[C@@H]3O[C@@H]5CO[C@@H](C)O[C@H]5[C@H](O)[C@H]3O)[C@H]3COC(=O)[C@H]23)OCO4)cc(OC)c1O | CCD-18Co | MTS | 24 h | 48.4 µM
[Cl-].[Cl-].[Ti+4].c1cc[cH-]c1.c1cc[cH-]c1 | HEK-293T | XTT | 24 h | > 200 µM
CC1=CC(C)(C)N(Cc2ccccc2)c2ccc(O)cc21 | Huh-7 | MTT | 72 h | 16 µM
COc1cccc(Oc2ccccc2NC(=O)[C@H](C)NC(=O)c2cccc3ccccc23)c1 | SK-N-AS |  |  | 1.5 µM
C[C@@H](Oc1cc(-c2cnn(C3CCNCC3)c2)cnc1N)c1c(Cl)ccc(F)c1Cl | human Myoblast |  | 72 h | 1.84 µM
CC(C)[C@H](N)C(=O)N1CCC[C@H]1B(O)O | TF-1 | ATP luminescence | 48 h | > 60 µM
C=CC(=O)Nc1cc(Nc2nccc(-c3cn(C)c4ccccc34)n2)c(OC)cc1N(C)CCN(C)C | A-431 | ATP luminescence | 72 h | 0.249 µM
COc1cccc(Oc2ccccc2NC(=O)CNC(=O)c2cccc3ccccc23)c1 | SK-N-AS |  |  | 0.125 µM
COC(=O)CN=c1scc(-c2ccccc2)n1-c1ccccc1C | PANC-03-27 | MTT | 72 h | > 100 µM
CC(=O)c1ccc(-c2ccc3oc(C(=O)c4cc(O)c(O)c(O)c4)cc3c2)cc1 | HEK-293T | ATP luminescence | 72 h | 1.3 µg/mL
Cc1cc(NC(=O)c2cccc3cc(-c4cccc5[nH]nc(N)c45)ccc23)ccc1F | D283 | CCK-8 | 72 h | > 20 µM
O=C(CNC(=O)c1cccc2ccccc12)Nc1ccccc1Oc1cccc(O)c1 | SK-N-AS |  |  | 0.192 µM
Cc1ccncc1-c1ccc2oc(C(=O)c3cc(O)c(O)c(O)c3)cc2c1 | HEK-293T | ATP luminescence | 72 h | 0.79 µg/mL
CC(C)C[C@H](NC(=O)[C@H](Cc1ccccc1)NC(=O)c1cnccn1)B(O)O | M-07e | ATP luminescence |  | 0.0053 µM
O=C(Nc1cccc(CO)c1)c1c[nH]c2ccc(Cl)cc12 | SK-N-BE(2)-C | MTT |  | 14 µM
COC(=O)CN=c1scc(-c2ccccc2)n1-c1ccccc1OC | PANC-03-27 | MTT | 72 h | 13.5 µM
COc1cc([C@@H]2c3cc4c(cc3[C@@H](O[C@@H]3O[C@@H]5CO[C@@H](C)O[C@H]5[C@H](O)[C@H]3O)[C@H]3COC(=O)[C@H]23)OCO4)cc(OC)c1O | CCD-18Co | MTS | 72 h | 42.2 µM
COc1ccc(C[C]2([Ti+2][C]3(Cc4ccc(OC)cc4)C=CC=C3)C=CC=C2)cc1.[Cl-].[Cl-] | HEK-293T | XTT | 24 h | > 200 µM
O=C1/C(=C/c2cc(O)c(O)c(O)c2)Oc2cccc(O)c21 | HEK-293T | ATP luminescence | 24 h | > 32 µg/mL
O=C(Nc1ccccc1CO)c1c[nH]c2ccc(Cl)cc12 | SK-N-BE(2)-C | MTT |  | 13 µM
Clc1ccc(-c2nc3ccccc3[nH]2)cc1Cl | HepG2 | MTT | 48 h | 7.45 µM
COC(=O)CN=c1scc(-c2ccccc2)n1-c1ccccc1[N+](=O)[O-] | PANC-03-27 | MTT | 72 h | 25.5 µM
O=C(c1cc(O)c(O)c(O)c1)c1cc2cc(-c3ccc(CO)cc3)ccc2o1 | HEK-293T | ATP luminescence | 72 h | 1 µg/mL
COc1cc(Nc2nccc(-c3cnn4nc(OC)ccc34)n2)cc(C(F)(F)F)c1 | M-07e | ATP luminescence |  | 0.11 µM
CC(=O)CC(=O)[c-]1cccc1.[Fe+2].c1cc[cH-]c1 | PNT2 | MTT | 96 h | > 100 µM
Nc1ccn([C@@H]2O[C@H](CO)[C@@H](O)C2(F)F)c(=O)n1 | PANC-03-27 | MTT | 72 h | 0.42 µM
Cc1[nH]c(/C=C2\C(=O)Nc3ccc(S(=O)(=O)N(C)c4cccc(Cl)c4)cc32)c(C)c1C(=O)N1CCN(C)CC1 | human Myoblast |  | 72 h | 3.85 µM
